Source: ChEMBL document CHEMBL1139486, “Novel benzopyridothiadiazepines as potential active antitumor agents” (J Med Chem, 2005)

Key:
L1210 [1] = assay: Antiproliferative activity against mouse L1210 cells after 48 hrs relative control; type: functional, cell-based; settings: L1210, 48 h
Summary of the method: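 L1210 cells grown in RPMI 1640 with 10% fetal calf serum, 2 mM L-glutamine, penicillin/streptomycin and 10 mM HEPES (pH 7.4). Cells were exposed 48 h to graded drug concentrations, then MTT was added for 4 h at 37 °C. Formazan was dissolved in DMSO and OD read at 540 nm. IC50 came from linear regression on the linear part of the dose-response curve, in triplicate.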

[2] = Antiproliferative activity against adriamycin-resistant KB A1 cells; type: functional, Homo sapiens
L1210 [3] = assay: Cell cycle perturbations in mouse L1210 cells assessed as accumulation in G1 phase after 21 hrs at 1 uM relative to control; type: functional
DU-145 = assay: Antiproliferative activity against DU145 cells; type: functional, Homo sapiens
P388 = assay: Antiproliferative activity against P388 cells; type: functional, Mus musculus
L1210 [4] = assay: Cell cycle perturbations in mouse L1210 cells assessed as accumulation in 8N phase after 21 hrs at 1 uM relative to control; type: functional
IGROV-1 = assay: Antiproliferative activity against IGROV1 cells; type: functional, Homo sapiens
L1210 [5] = assay: Cell cycle perturbations in mouse L1210 cells assessed as accumulation in G2+M phase after 21 hrs at 1 uM relative to control; type: functional
Tubulin = assay: Inhibition of tubulin polymerization; type: protein-complex assay, Homo sapiens
[6] = Antiproliferative activity against KB3-1 cells; type: functional, Homo sapiens, KB 3-1
L1210 [7] = assay: Cell cycle perturbations in mouse L1210 cells assessed as accumulation in S phase after 21 hrs at 1 uM relative to control; type: functional
A549 = assay: Antiproliferative activity against A549 cells; type: functional, Homo sapiens
L1210 [8] = assay: Cell cycle perturbations in mouse L1210 cells assessed as accumulation in G1 phase after 21 hrs at 2.5 uM relative to control; type: functional
L1210 [9] = assay: Cell cycle perturbations in mouse L1210 cells assessed as accumulation in S phase after 21 hrs at 2.5 uM relative to control; type: functional
L1210 [10] = assay: Cell cycle perturbations in mouse L1210 cells assessed as accumulation in 8N phase after 21 hrs at 2.5 uM relative to control; type: functional
L1210 [11] = assay: Cell cycle perturbations in mouse L1210 cells assessed as accumulation in G2+M phase after 21 hrs at 2.5 uM relative to control; type: functional
L1210 [12] = assay: Cell cycle perturbations in mouse L1210 cells assessed as accumulation in G1 phase after 21 hrs at 5 uM relative to control; type: functional
Summary of the method: (§1)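 L1210 cells in RPMI 1640 with 10% fetal calf serum, 2 mM L-glutamine, antibiotics and 10 mM HEPES (pH 7.4) were exposed for 21 h (two doubling times). They were fixed in 70% ethanol and stained 30 min at 20 °C in D-PBS with […] RNAse and […] propidium iodide. 10⁴ cells per sample were analysed by flow cytometry for % G1, S, G2+M and 8N.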

L1210 [13] = assay: Cell cycle perturbations in mouse L1210 cells assessed as accumulation in 8N phase after 21 hrs at 5 uM relative to control; type: functional; summary of the method: as §1
L1210 [14] = assay: Cell cycle perturbations in mouse L1210 cells assessed as accumulation in S phase after 21 hrs at 5 uM relative to control; type: functional; summary of the method: as §1
L1210 [15] = assay: Cell cycle perturbations in mouse L1210 cells assessed as accumulation in G2+M phase after 21 hrs at 5 uM relative to control; type: functional; summary of the method: as §1
L1210 [16] = assay: Cell cycle perturbations in mouse L1210 cells assessed as accumulation in S phase after 21 hrs at 0.2 uM relative to control; type: functional
L1210 [17] = assay: Cell cycle perturbations in mouse L1210 cells assessed as accumulation in G1 phase after 21 hrs at 0.2 uM relative to control; type: functional
L1210 [18] = assay: Cell cycle perturbations in mouse L1210 cells assessed as accumulation in G2+M phase after 21 hrs at 0.2 uM relative to control; type: functional
L1210 [19] = assay: Cell cycle perturbations in mouse L1210 cells assessed as accumulation in 8N phase after 21 hrs at 0.2 uM relative to control; type: functional
L1210 [20] = assay: Cell cycle perturbations in mouse L1210 cells assessed as accumulation in 8N phase after 21 hrs at 2 uM relative to control; type: functional; summary of the method: as §1
L1210 [21] = assay: Cell cycle perturbations in mouse L1210 cells assessed as accumulation in S phase after 21 hrs at 2 uM relative to control; type: functional; summary of the method: as §1
L1210 [22] = assay: Cell cycle perturbations in mouse L1210 cells assessed as accumulation in G1 phase after 21 hrs at 2 uM relative to control; type: functional; summary of the method: as §1
L1210 [23] = assay: Cell cycle perturbations in mouse L1210 cells assessed as accumulation in G2+M phase after 21 hrs at 2 uM relative to control; type: functional; summary of the method: as §1
L1210 [24] = assay: Cell cycle perturbations in mouse L1210 cells assessed as accumulation in S phase after 21 hrs at 0.5 uM relative to control; type: functional
L1210 [25] = assay: Cell cycle perturbations in mouse L1210 cells assessed as accumulation in G2+M phase after 21 hrs at 0.5 uM relative to control; type: functional
L1210 [26] = assay: Cell cycle perturbations in mouse L1210 cells assessed as accumulation in 8N phase after 21 hrs at 0.5 uM relative to control; type: functional
L1210 [27] = assay: Cell cycle perturbations in mouse L1210 cells assessed as accumulation in G1 phase after 21 hrs at 0.5 uM relative to control; type: functional

IC50 (L1210 [1])	SMILES	further results
> 10 µM	COc1ccc(CN2C=CC=C3C2=Nc2ccccc2S(=O)(=O)N3C)cc1	–
0.3 µM	COc1ccc(CCN2C=CC=C3C2=Nc2ccccc2S(=O)(=O)N3C)cc1	Activity [2]: 0.3 µM; Activity (L1210 [3]): 6%; Activity (DU-145): 0.55 µM; Activity (P388): 0.33 µM; Activity (L1210 [4]): 54%; Activity (IGROV-1): 0.34 µM; Activity (L1210 [5]): 32%; IC50 (Tubulin): 3.8 µM; Activity [6]: 0.24 µM; Activity (L1210 [7]): 8%; Activity (A549): 0.45 µM
> 10 µM	COc1ccc(CCCN2C=CC=C3C2=Nc2ccc(Cl)cc2S(=O)(=O)N3C)cc1	–
> 10 µM	COc1cc(CCN2C=CC=C3C2=Nc2ccccc2S(=O)(=O)N3C)cc(OC)c1OC	–
> 10 µM	CCN(CC)CCN1c2ccccc2N=C2C(=CC=CN2CCc2ccc(OC)cc2)S1(=O)=O	–
> 100 µM	COc1ccc(CCN2c3cc(Cl)ccc3N(C)S(=O)(=O)c3cccnc32)cc1	–
> 10 µM	COc1ccc(CN2C=CC=C3C2=Nc2cc(C(F)(F)F)ccc2S(=O)(=O)N3C)cc1	–
1.3 µM	COc1ccc(CCN2C=CC=C3C2=Nc2ccc(Cl)cc2S(=O)(=O)N3C)cc1	Activity (L1210 [8]): 4%; Activity (L1210 [9]): 6%; Activity (L1210 [10]): 66%; Activity (L1210 [11]): 24%
> 10 µM	COc1ccc(CCN2C=CC=C3C2=Nc2cc(OC)ccc2S(=O)(=O)N3C)cc1	–
> 10 µM	COc1ccc(CCN2c3ccccc3S(=O)(=O)N(C)c3cccnc32)cc1	–
> 10 µM	COc1ccc(CCCN2c3ccccc3N(C)S(=O)(=O)c3cccnc32)cc1	–
1.4 µM	COc1ccc(CCN2C=CC=C3C2=Nc2cc(C)ccc2S(=O)(=O)N3C)cc1	Activity (L1210 [12]): 5%; Activity (L1210 [13]): 68%; Activity (L1210 [14]): 8%; Activity (L1210 [15]): 19%
> 10 µM	CN1C2=CC=CN(CCc3ccc(OCc4ccccc4)cc3)C2=Nc2ccccc2S1(=O)=O	–
> 10 µM	COc1cc(CCN2c3ccccc3S(=O)(=O)N(C)c3cccnc32)cc(OC)c1OC	–
> 10 µM	COc1ccc(CCN2c3cc(OC)ccc3N(C)S(=O)(=O)c3cccnc32)cc1	–
6.9 µM	COc1ccc(CN2c3cc(C)ccc3N(C)S(=O)(=O)c3cccnc32)cc1	–
0.11 µM	COc1ccc(CCN2C=CC=C3C2=Nc2ccccc2N(C)S3(=O)=O)cc1	Activity (L1210 [16]): 8%; Activity (DU-145): 0.14 µM; IC50 (Tubulin): 2.4 µM; Activity (L1210 [17]): 5%; Activity (L1210 [18]): 17%; Activity (L1210 [19]): 70%
> 100 µM	COc1ccc(CN2C=CC=C3C2=Nc2ccccc2N(Cc2ccc(OC)cc2)S3(=O)=O)cc1	–
> 100 µM	COc1ccc(CCN2C=CC=C3C2=Nc2ccccc2N(Cc2ccc(OC)cc2)S3(=O)=O)cc1	–
> 10 µM	COc1ccc(CN2c3cc(C(F)(F)F)ccc3S(=O)(=O)N(C)c3cccnc32)cc1	–

IC50 (L1210 [1])	SMILES	further results
> 100 µM	COc1ccc(CCN2c3ccccc3N(Cc3ccc(OC)cc3)S(=O)(=O)c3cccnc32)cc1	–
9.6 µM	COc1ccc(CN2c3ccccc3N(C)S(=O)(=O)c3cccnc32)cc1	–
> 10 µM	CCN(CC)CCN1c2ccccc2N(CCc2ccc(OC)cc2)c2ncccc2S1(=O)=O	–
> 10 µM	COc1ccc(CCCN2C=CC=C3C2=Nc2cc(C(F)(F)F)ccc2S(=O)(=O)N3C)cc1	–
1.3 µM	COc1ccc(CCN2C=CC=C3C2=Nc2cc(Cl)ccc2S(=O)(=O)N3C)cc1	Activity (L1210 [12]): 7%; Activity (L1210 [13]): 61%; Activity (L1210 [14]): 6%; Activity (L1210 [15]): 26%
0.19 µM	COc1ccc(CCN2C=CC=C3C2=Nc2cc(Cl)ccc2N(C)S3(=O)=O)cc1	Activity (L1210 [3]): 8%; Activity (L1210 [4]): 63%; Activity (L1210 [5]): 19%; Activity (L1210 [7]): 10%
> 10 µM	COc1ccc(CN2c3cc(Cl)ccc3S(=O)(=O)N(C)c3cccnc32)cc1	–
> 10 µM	COc1ccc(CCCN2C=CC=C3C2=Nc2cc(Cl)ccc2S(=O)(=O)N3C)cc1	–
0.41 µM	COc1ccc(CCN2C=CC=C3C2=Nc2cc(C)ccc2N(C)S3(=O)=O)cc1	Activity (L1210 [20]): 84%; Activity (L1210 [21]): 2%; Activity (L1210 [22]): 2%; Activity (L1210 [23]): 12%
1.5 µM	COc1ccc(CN2C=CC=C3C2=Nc2cc(Cl)ccc2S(=O)(=O)N3C)cc1	–
5.4 µM	COc1ccc(CN2C=CC=C3C2=Nc2cc(Cl)ccc2N(C)S3(=O)=O)cc1	–
> 10 µM	COc1ccc(CN2C=CC=C3C2=Nc2cc(OC)ccc2N(C)S3(=O)=O)cc1	–
> 10 µM	COc1ccc(CCN2c3cc(Cl)ccc3S(=O)(=O)N(C)c3cccnc32)cc1	–
> 10 µM	COc1ccc(CCN2c3ccccc3N(C)S(=O)(=O)c3cccnc32)cc1	–
> 10 µM	COc1ccc(CCCN2C=CC=C3C2=Nc2ccccc2S(=O)(=O)N3C)cc1	–
8.7 µM	COc1ccc(CN2c3cc(Cl)ccc3N(C)S(=O)(=O)c3cccnc32)cc1	–
1.5 µM	COc1ccc(CCN2C=CC=C3C2=Nc2cc(OC)ccc2N(C)S3(=O)=O)cc1	Activity (L1210 [12]): 5%; Activity (L1210 [13]): 71%; Activity (L1210 [14]): 7%; Activity (L1210 [15]): 17%
> 10 µM	COc1ccc(CN2C=CC=C3C2=Nc2ccc(Cl)cc2S(=O)(=O)N3C)cc1	–
> 50 µM	COc1ccc(CCCN2C=CC=C3C2=Nc2cc(OC)ccc2S(=O)(=O)N3C)cc1	–
8.3 µM	COc1ccc(CN2c3cc(OC)ccc3N(C)S(=O)(=O)c3cccnc32)cc1	–

IC50 (L1210 [1])	SMILES	further results
> 10 µM	COc1ccc(CN2C=CC=C3C2=Nc2ccccc2N(C)S3(=O)=O)cc1	–
> 50 µM	COc1ccc(CN2C=CC=C3C2=Nc2cc(OC)ccc2S(=O)(=O)N3C)cc1	–
0.23 µM	COc1ccc(CCN2C=CC=C3C2=Nc2ccc(Cl)cc2N(C)S3(=O)=O)cc1	Activity (L1210 [24]): 6%; Activity (L1210 [25]): 21%; Activity (L1210 [26]): 70%; Activity (L1210 [27]): 3%
> 10 µM	COc1ccc(CCN2C=CC=C3C2=Nc2cc(C(F)(F)F)ccc2S(=O)(=O)N3C)cc1	–
> 10 µM	CN(C)CCOc1ccc(CCN2C=CC=C3C2=Nc2ccccc2S(=O)(=O)N3C)cc1	–
> 10 µM	COc1ccc(CN2c3ccccc3S(=O)(=O)N(C)c3cccnc32)cc1	–
> 10 µM	COc1cc(CN2c3ccccc3S(=O)(=O)N(C)c3cccnc32)cc(OC)c1OC	–
> 10 µM	CN1C2=CC=CN(CCc3ccc(O)cc3)C2=Nc2ccccc2S1(=O)=O	–
> 100 µM	COc1ccc(CN2c3ccccc3N(Cc3ccc(OC)cc3)S(=O)(=O)c3cccnc32)cc1	–
> 10 µM	COc1ccc(CN2c3cc(C)ccc3S(=O)(=O)N(C)c3cccnc32)cc1	–
> 10 µM	COc1ccc(CCCN2C=CC=C3C2=Nc2cc(C)ccc2S(=O)(=O)N3C)cc1	–
> 10 µM	COc1ccc(CCN2c3cc(C)ccc3N(C)S(=O)(=O)c3cccnc32)cc1	–
8.3 µM	COc1ccc(CCCN2C=CC=C3C2=Nc2ccccc2N(C)S3(=O)=O)cc1	–
> 10 µM	COc1cc(CN2C=CC=C3C2=Nc2ccccc2S(=O)(=O)N3C)cc(OC)c1OC	–
9 µM	COc1ccc(CN2C=CC=C3C2=Nc2cc(C)ccc2S(=O)(=O)N3C)cc1	–
> 10 µM	COc1ccc(CCN2c3ccc(Cl)cc3N(C)S(=O)(=O)c3cccnc32)cc1	–
9.2 µM	COc1ccc(CN2C=CC=C3C2=Nc2cc(C)ccc2N(C)S3(=O)=O)cc1	–
4.1 µM	COc1ccc(CN2C=CC=C3C2=Nc2ccc(Cl)cc2N(C)S3(=O)=O)cc1	–
